Screening data from PubChem BioAssay.
The sample as a whole holds a higher share of hits than the screen did.
KDM4C inh: inhibitors of GASC-1 (KDM4C) histone demethylase, primary screen, biochemical, single concentration HTS. GST-KDM4C 2-372, H3K9me3 peptide, LANCE TR-FRET. Lysine-specific demethylase 4C (Homo sapiens), Q9H3R0. 96,000 compounds, 0.15% hits. inhibition, % at 12.5 µM;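 active means mean replicate inhibition above about 25%, with at least 55% of replicates also reaching it, limit read from the data, passing the limit was not always enough; inconclusive means only one of those two conditions met; inactive means neither condition met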
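System: N-terminal GST-fused human GASC-1 (KDM4C) fragment, residues 2-372 / Amount: 10 nM GST-KDM4C in enzyme reaction / Also added: H3K9me3 peptide with Fe(II)/2OG / Times: 30 min demethylation and 1 h detection at room temperature / Signal: LANCE TR-FRET / Read-out basis: Fall in 671/618 emission ratio as inhibition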
T cruzi growth-1: T. cruzi intracellular proliferation inhibitors, primary screen, cell-based, beta-gal Tulahuen parasites, NIH3T3 host, luminescence | T. cruzi beta-gal in NIH3T3, GalScreen luminescence, 90 h | inhibition, % at 8.34 µM | 77,000 compounds, 5.9% hits | AID 624255, 2012;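 active means mean inhibition above about 93%, with at least 55% of replicates each passing it, limit read from the data, passing the limit was not always enough; inconclusive means only one of those two conditions holds; inactive means neither condition holds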
IDH1 mut inh: inhibitors of IDH1 R132H reductase, primary screen, biochemical, plate reader, single point; 70,000 compounds, 0.18% hits; inhibition, % at 10 µM; AID 624101, 2012; Isocitrate dehydrogenase [NADP] cytoplasmic (Homo sapiens), O75874; diaphorase/resazurin fluorescence, 60 min; in the data active means inhibition above about 34%; inconclusive means no clear call, values can overlap the other calls; inactive means below about 11%
Target sequence (O75874 whole entry R132H): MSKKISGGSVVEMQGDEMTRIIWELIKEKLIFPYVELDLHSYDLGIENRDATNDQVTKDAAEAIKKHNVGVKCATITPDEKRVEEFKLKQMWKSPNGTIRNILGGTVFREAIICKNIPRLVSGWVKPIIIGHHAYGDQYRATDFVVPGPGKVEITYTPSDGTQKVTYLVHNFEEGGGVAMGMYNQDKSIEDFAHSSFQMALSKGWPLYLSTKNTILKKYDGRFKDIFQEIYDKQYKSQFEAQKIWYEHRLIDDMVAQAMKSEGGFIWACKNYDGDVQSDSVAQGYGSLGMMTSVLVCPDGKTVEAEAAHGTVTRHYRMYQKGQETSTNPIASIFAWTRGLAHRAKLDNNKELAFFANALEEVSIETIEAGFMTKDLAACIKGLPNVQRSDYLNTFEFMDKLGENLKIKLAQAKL
T cruzi growth-2: T. cruzi intracellular proliferation inhibitors, confirmation, cell-based, NIH3T3 host, beta-gal parasite, luminescence, cherry-pick | shares compounds with T cruzi growth-1 | T. cruzi beta-gal in NIH3T3, GalScreen luminescence, 90 h | inhibition, % at 8.35 µM | 5,600 compounds, 72% hits;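 active means mean replicate inhibition above about 95% and at least 55% of replicates individually reaching it, limit read from the data; inconclusive means only one of the two criteria is met; inactive means neither criterion is met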
T cruzi growth-3: inhibitors of intracellular T. cruzi replication, confirmation, NIH3T3 host cells, beta-gal parasites, cherry-pick, set 2. shares compounds with T cruzi growth-1. T. cruzi beta-gal in NIH3T3, GalScreen luminescence, 90 h. inhibition, % at 2.09 µM. 5,600 compounds, 21% hits;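 active means mean inhibition above about 95%, with at least 55% of replicates also reaching it, limit read from the data; inconclusive means meets just one of the two conditions; inactive means meets neither condition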
NIH3T3 tox: cytotoxicity in mouse NIH/3T3 fibroblasts, confirmation, cytotoxicity control for T. cruzi proliferation inhibitor project, cell-based, cherry-pick, single point; cytotoxicity (signal decrease), % at 8.35 µM; shares compounds with T cruzi growth-1; NIH/3T3 viability, CellTiter-Glo ATP luminescence, 90 h; 5,600 compounds, 14% hits;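 active means mean signal decrease across replicates above about 35% based on untreated-well scatter, with enough replicates individually passing, limit read from the data; inconclusive means no rule stated though some were filed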
NIH3T3 tox 2: NIH/3T3 fibroblast cytotoxicity, confirmation, cytotoxicity control, cell-based, cherry-pick, single point, set 2. shares compounds with T cruzi growth-1. NIH/3T3 viability, CellTiter-Glo ATP luminescence, 90 h. inhibition, % at 24.9 µM. 5,600 compounds, 56% hits. AID 651744, 2012;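 active means mean loss of cell viability signal at or above a set limit, and enough replicates individually reaching it; inconclusive means meets only the mean limit or only the replicate share; inactive means meets neither condition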
Each line names hits and unclear results; the compound was inactive in the other large screens (follow-up assays come after a bar, where shown).

O=C1N(c2ccccc2)c2ccccc2C1(Cc1ccncc1)Cc1ccncc1	none (no result: KDM4C inh, T cruzi growth-1)
C[C@H]1CCCCO[C@@H](CN(C)CC2CCCCC2)[C@@H](C)CN([C@@H](C)CO)C(=O)c2cc(NC(=O)c3ccccc3)ccc2O1	none
C[C@H]1CN([C@@H](C)CO)S(=O)(=O)c2ccc(-c3ccc(C#N)cc3)cc2O[C@@H]1CN(C)C(=O)Nc1cc(F)ccc1F	T cruzi growth-1 108 | T cruzi growth-2 inactive | T cruzi growth-3 inactive | NIH3T3 tox inactive | NIH3T3 tox 2 75
C[C@H]1CN([C@@H](C)CO)C(=O)CCCn2cc(nn2)CO[C@@H]1CN(C)S(=O)(=O)c1ccc2c(c1)OCCCO2	none
C[C@@H]1CN([C@@H](C)CO)C(=O)c2cc(NC(=O)c3ccccc3)ccc2O[C@@H](C)CCCCO[C@H]1CN(C)Cc1ccccc1	T cruzi growth-1 102 (no result: IDH1 mut inh) | T cruzi growth-2 98 | T cruzi growth-3 inactive | NIH3T3 tox inactive | NIH3T3 tox 2 61
O=C(Nc1cccc(F)c1)N1CCCCN2[C@@H](CO)[C@@H](c3ccc(-c4ccccc4F)cc3)[C@@H]2C1	none (no result: IDH1 mut inh)
CCCC#Cc1ccc([C@@H]2[C@@H](CO)N(C(=O)C3CCOCC3)[C@H]2C#N)cc1	none (no result: IDH1 mut inh)
O=C(C[C@H]1CC[C@@H]2[C@H](COC[C@H](O)CN2S(=O)(=O)c2ccccc2)O1)Nc1ccc(-c2ccccc2)cc1	none (no result: IDH1 mut inh)
C/C=C/c1ccc2c(c1)O[C@H](CN(C)S(=O)(=O)c1ccc(C)cc1)[C@H](C)CN([C@H](C)CO)S2(=O)=O	T cruzi growth-1 117 | T cruzi growth-2 107 | T cruzi growth-3 inactive | NIH3T3 tox inactive | NIH3T3 tox 2 78
C[C@@H]1CN([C@@H](C)CO)C(=O)CCCn2cc(nn2)CO[C@@H]1CN(C)C(=O)Nc1cccc(C(F)(F)F)c1	T cruzi growth-1 152 | T cruzi growth-2 inactive | T cruzi growth-3 inactive | NIH3T3 tox inactive | NIH3T3 tox 2 inactive
Cc1ccc(S(=O)(=O)Nc2ccc3c(c2)C(=O)N([C@@H](C)CO)C[C@H](C)[C@H](CN(C)S(=O)(=O)c2ccc(Cl)cc2)OCCCC[C@@H](C)O3)cc1	T cruzi growth-1 99 | T cruzi growth-2 102 | T cruzi growth-3 113 | NIH3T3 tox inactive | NIH3T3 tox 2 47
CC(C)NC(=O)N1CCCCN2[C@@H](CO)[C@H](c3ccc(C#Cc4ccccc4)cc3)[C@@H]2C1	T cruzi growth-1 106 (no result: IDH1 mut inh) | T cruzi growth-2 108 | T cruzi growth-3 inactive | NIH3T3 tox inactive | NIH3T3 tox 2 105
C[C@H]1CN([C@@H](C)CO)C(=O)c2cc(C#CC3CCCCC3)cnc2O[C@@H]1CN(C)C(=O)Nc1ccccc1	none (no result: T cruzi growth-1, IDH1 mut inh)
C[C@H](CO)N1C[C@H](C)[C@H](CN(C)CC2CC2)OCc2ccccc2-c2ccccc2C1=O	none
CNC[C@H]1OCCCC[C@H](C)Oc2ccc(NS(=O)(=O)c3ccc(C)cc3)cc2C(=O)N([C@@H](C)CO)C[C@H]1C	none
Cc1ccc(S(=O)(=O)Nc2ccc3c(c2)C(=O)N([C@@H](C)CO)C[C@@H](C)[C@@H](CN(C)C(=O)Cc2ccccc2)OCCCC[C@H](C)O3)cc1	none
CO[C@H](CN(C)S(=O)(=O)c1ccc(Cl)cc1)[C@@H](C)CN([C@H](C)CO)S(=O)(=O)c1cccc(Cl)c1	none
C/C=C/c1ccc([C@@H]2[C@@H](CO)N(C(C)=O)[C@H]2CN(CC)C(=O)CC)cc1	T cruzi growth-1 100.7 (no result: IDH1 mut inh) | T cruzi growth-2 106.0 | T cruzi growth-3 inactive | NIH3T3 tox inactive | NIH3T3 tox 2 inactive
